Screening data from PubChem BioAssay.
Plk1 PBD FP: Plk1 polo box domain binding inhibitors, primary screen, biochemical, fluorescence polarization | Plk1 PBD phosphopeptide binding | AID 693, 2007 | inhibition, %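 (tested at about 20 µM)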 | 97,000 tested, 0.13% active; in the data active = inhibition above about 34%, passing the limit was not always enough
HIV Rev-RRE inh: HIV-1 Rev-RRE binding inhibitors, primary screen, biochemical, FRET, protein-RNA interaction | P05866 | Rev peptide-RRE RNA binding | inhibition, % at 8 µM | 97,000 tested, 0.79% active | AID 704, 2007;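 active = inhibition above the screen-wide mean plus 3 SD, cut at about 35% in these data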;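 note: 0% = median DMSO wells and 100% = median Neomycin B control wells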
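Test system: labelled RRE RNA duplex and labelled Rev peptide. Times: 5 min compound–RNA preincubation, then 15 min with peptide, 25 °C. Doses: single-dose 8 µM. Measured by: FRET, excitation 480 nm, emission 540 nm donor and 671 nm acceptor. Measure: % inhibition of FRET ratio versus controls.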
EphB4 antag: EphB4-ephrin-B2 interaction antagonists, primary screen, biochemical, TNYL-RAW peptide probe, fluorescence polarization | Ephrin type-B receptor 4 (Homo sapiens), P54760 | EphB4 LBD / TNYL-RAW-Alexa532 peptide | inhibition, % at 7 µM | 97,000 tested, 0.15% active | AID 720, 2007;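 active = inhibition above the screen-wide mean inhibition plus 3 SD, cut at about 15% in these data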;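 note: 0% = DMSO wells and 100% = excess unlabeled TNYL-RAW peptide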
PLK1 inh: human PLK1 kinase inhibitors, primary screen, biochemical, TR-FRET | recombinant PLK1 kinase, TR-FRET peptide phosphorylation | 97,000 tested, 0.53% active | inhibition, % at 10 µM;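 active = inhibition of 50% or more in the single-concentration screen; inactive = inhibition below 50%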;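 note: 0% = DMSO max control and 100% = H-89 dihydrochloride min control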
PostGolgi yeast: phenotypic screen on post-Golgi transport, primary screen | post-Golgi transport phenotypic cell assay | inhibition, % at 10 µM | 98,000 tested, 0.9% active;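 note: yeast cells grown in 1536-well plates; yeast grown about 18 h at 30C before absorbance read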
PostGolgi ctrl: growth inhibition of yeast control strain, primary screen, counter-screen for post-Golgi transport modulator project; 98,000 tested, 5% active; efflux-deficient yeast background strain, growth absorbance A615, 16 h; inhibition, % at 10 µM
PBD redox DR: redox cycling hydrogen peroxide generation, dose response, artefact control for Plk1 PBD inhibitor project, biochemical; shares compounds with Plk1 PBD FP; redox cycling H2O2 generation, DTT, counter-screen; EC50, µM; 120 tested, under 10 active; AID 876, 2007; call rule not given here
* marks the source's active call; other numbers are inactive results; . = not tested or not shown. Most compounds without a hit are left out; they make up all but 6.4% or so of the library. Cut-off read from the data, not from the text of the source, unless noted: active = inhibition above about 30%; inactive = the rest.

SMILES	Plk1 PBD FP	HIV Rev-RRE inh	EphB4 antag	PLK1 inh	PostGolgi yeast	PostGolgi ctrl	PBD redox DR
O=[N+]([O-])c1ccc(N2CCNCC2)cc1NCC1CCCO1 (stereo unspecified)	47*	-3	-5	-7	-10	-8	>50
CCOC(=O)CCN=Cc1c(O)n(-c2ccc(Br)cc2)c(=O)[nH]c1=O	-3	7	-1	-10	1	19	.
Cc1ccc(OP(=O)(O)Oc2ccc(C)cc2)cc1	-13	5	3	-22	.	.	.
Cc1ccc2c(c1)CC1(CN2C)C(=O)NC(=O)N(c2ccccc2C)C1=O (stereo unspecified)	40*	4	-1	-15	-4	3	>50
CN1CCc2nc3sc(C#N)c(N)c3c(-c3cccs3)c2C1	9	32	2	17	-8	-1	.
CCN1C(=O)NC(=O)/C(=C\c2ccc(N3CCOCC3)cc2OC)C1=O	-8	12	-2	1	-6	-1	.
CN1C(=O)N(C)C(=O)C2(Sc3ccccc3C2=O)C1=O	57*	4	9	-9	4	-1	>50
